Reference: ChEMBL document CHEMBL4007461, “Synthesis, Antiviral Potency, in Vitro ADMET, and X-ray Structure of Potent CD4 Mimics as Entry Inhibitors That Target the Phe43 Cavity of HIV-1 gp120” (J Med Chem, 2017)
Values after ≈ are worked out from the molar mass of the structure shown.

Assays:
[1] = (§1) Cytotoxicity against human TZM-bl cells incubated for 3 days by XTT assay; type: cell-based; conditions: TZM-bl cells
Summary of the method: (§2)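 TZM-bl cells, 1 x 10^4/well, cultured overnight at 37 °C. Compounds added at graded concentrations for three days.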

[2] = (§3) Cytotoxicity against human MT2 cells incubated for 4 days by XTT assay; type: cell-based; conditions: MT2 cells
Summary of the method: (§4)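 Run alongside the MT-2 multicycle infection assay. Compound at graded concentrations mixed with an equal volume of MT-2 cells (10^5 cells/ml). Medium replaced next day and culture continued four days.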

[3] = Inhibition of HIV1 HXB2 gp120-mediated cell to cell fusion using human MAGI-CCR5 cells as indicator cells and Env/Tat-expressing HL2/3 cells as effector cells preincubated with MAGI-CCR5 cells for 1 hr followed by HL2/3 cells addition by beta-galactosidase reporter gene assay; conditions: Human immunodeficiency virus 1, HXB2
[4] = Inhibition of HIV1 reverse transcriptase by colorimetric assay; set-up: species or system Human immunodeficiency virus 1
Summary of the method: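 HIV-1 reverse transcriptase activity measured with a commercial colorimetric reverse transcriptase kit, following the maker's instructions.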

[5] = Aqueous solubility of the compound at 1 to 100 uM in PBS at pH 7.4 after 2 hrs by turbidimetric analysis; type: physicochemical
Summary of the method: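 DMSO stocks diluted 1:100 into phosphate-buffered saline pH 7.4, giving 1, 3, 10, 30 and 100 µM final in 1% DMSO. Seven replicate wells per concentration, incubated 2 h at 37 °C, absorbance read at 620 nm. Solubility taken as the concentration giving absorbance above the 1% DMSO vehicle.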

[6] = Apparent permeability from apical to basolateral side in human Caco2 cells at 10 uM at pH 7.4 by LC-MS/MS analysis; type: ADME, cell-based; conditions: Caco-2, pH 7.4
Summary of the method: (§5)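 Caco-2 cells, passage 40-60, seeded on Transwell inserts at 1 x 10^5 cells/cm2 and grown 20 days in DMEM. Monolayers equilibrated 40 min in HBSS. Donor: compound at 10 µM final, 1% DMSO, in HBSS pH 7.4 with lucifer yellow as integrity marker. Sampled at 120 min, A-B and B-A, in duplicate, by LC-MS/MS. Papp = (dQ/dt)/(C0 × A); efflux ratio = Papp(B-A)/Papp(A-B).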

[7] = Apparent permeability from basolateral to apical side in human Caco2 cells at 10 uM at pH 7.4 by LC-MS/MS analysis; type: ADME, cell-based; conditions: Caco-2, pH 7.4; summary of the method: as §5
[8] = Metabolic stability in human liver microsomes assessed as compound remaining at 45 mins in presence of NADPH by LC-MS/MS analysis; type: ADME, microsome; conditions: read-out: Stability
[9] = Intrinsic clearance in human liver microsomes assessed per mg protein in presence of NADPH by LC-MS/MS analysis; type: ADME, microsome; conditions: read-out: CLH
[10] = Unbound fraction in human plasma at 5 uM by LC-MS/MS based equilibrium dialysis; type: ADME, cell-free
Cytochrome P450 2C19 = Cytochrome P450 2C19 (Homo sapiens, UniProt P33261); experiment: Inhibition of CYP2C19 in human liver microsomes using mephenytoin as substrate after 60 mins in presence of NADPH by LC-MS/MS analysis; type: ADME
Cytochrome P450 3A4 = Cytochrome P450 3A4 (Homo sapiens, UniProt P08684); experiment: Inhibition of CYP3A4 in human liver microsomes using midazolam as substrate after 5 mins in presence of NADPH by LC-MS/MS analysis; type: ADME
Cytochrome P450 2D6 = Cytochrome P450 2D6 (Homo sapiens, UniProt P10635); experiment: Inhibition of CYP2D6 in human liver microsomes using dextromethorphan as substrate after 5 mins in presence of NADPH by LC-MS/MS analysis; type: ADME
Cytochrome P450 2C9 = Cytochrome P450 2C9 (Homo sapiens, UniProt P11712); experiment: Inhibition of CYP2C9 in human liver microsomes using tolbutamide as substrate after 60 mins in presence of NADPH by LC-MS/MS analysis; type: ADME
[11] = Inhibition of CYP1A in human liver microsomes using ethoxyresorufin as substrate after 5 mins in presence of NADPH by LC-MS/MS analysis
[12] = target: Voltage-gated inwardly rectifying potassium channel KCNH2 (Homo sapiens, UniProt Q12809); experiment: Inhibition of human ERG expressed in CHO cells by patch clamp electrophysiology assay; type: cell-based
[13] = tested on: Human immunodeficiency virus 1; experiment: Antiviral activity against ENV pseudotyped CCR5-tropic HIV1 subtype C 225925-2, clone 22; type: functional; conditions: Human immunodeficiency virus 1, subtype C 225925-2, clone 22
Summary of the method: (§6)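 Env-pseudotyped viruses made by co-transfecting HEK293T cells with an Env-deleted pSG3 backbone (8 µg) and an Env-expression plasmid (8 µg). Supernatants were harvested 2 days after transfection, filtered, titered and stored at −80 °C. They were used for single-cycle infection, and IC50 was taken from percent inhibition.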

[14] = tested on: Human immunodeficiency virus 1; experiment: Antiviral activity against ENV pseudotyped CCR5-tropic HIV1 subtype D QA013.70I.ENV.M12; type: functional; conditions: Human immunodeficiency virus 1, subtype D QA013.70I.ENV.M12; summary of the method: as §6
[15] = tested on: Human immunodeficiency virus 1; experiment: Antiviral activity against ENV pseudotyped CCR5-tropic HIV1 subtype D QD435.100M.ENV.B5; type: functional; conditions: Human immunodeficiency virus 1, subtype D QD435.100M.ENV.B5; summary of the method: as §6
TZM = experiment: as §1; type: cell-based; conditions: tzm, 72 h; summary of the method: as §2
[16] = tested on: Human immunodeficiency virus 1; experiment: Antiviral activity against HIV1 3B infected in human MT2 cells assessed as inhibition of p24 antigen production pretreated with virus for 30 mins followed by 4 days incubation with cells by sandwich ELISA based multicycle infection assay; type: functional, cell-based
Summary of the method: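 MT-2 cells were infected with HIV-1 IIIB at 100 TCID50 and preincubated 30 min with graded compound concentrations. Medium was replaced next day. Supernatants were collected 4 days post-infection, lysed with equal volume 5% Triton X-100, and p24 was measured by sandwich ELISA. IC50 came from percent inhibition of p24.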

MT2 = experiment: as §3; type: cell-based; conditions: mt2, 96 h, 96 h; summary of the method: as §4
[17] = tested on: Vesicular stomatitis virus; experiment: Antiviral activity against G-glycoprotein expressing VSV; type: functional
Summary of the method: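 VSV-G pseudovirus made in HEK293T cells from pVPack-VSV-G, MLV gag-pol pVPack-GP and pFB-luc plasmids. Virus was preincubated 30 min with graded compound concentrations, then added to U87-CD4-CXCR4 cells (1 x 10^4/well, plated overnight).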

[18] = tested on: Human immunodeficiency virus 1; experiment: Antiviral activity against ENV pseudotyped CCR5-tropic HIV1 p1054.TC4.1499; type: functional
[19] = tested on: Human immunodeficiency virus 1; experiment: Antiviral activity against ENV pseudotyped CCR5-tropic HIV1 p9014_01.TBI.4769; type: functional; conditions: Human immunodeficiency virus 1, p9014_01.TBI.4769; summary of the method: as §6
[20] = tested on: Human immunodeficiency virus 1; experiment: Antiviral activity against ENV pseudotyped CCR5-tropic HIV1 p9021_14.B2.4571; type: functional; conditions: Human immunodeficiency virus 1, p9021_14.B2.4571
[21] = tested on: Human immunodeficiency virus 1; experiment: Antiviral activity against ENV pseudotyped CCR5-tropic HIV1 subtype C 25711-2, clone 4; type: functional; conditions: Human immunodeficiency virus 1, subtype C 25711-2, clone 4
[22] = tested on: Human immunodeficiency virus 1
[23] = tested on: Human immunodeficiency virus 1; remark: listed apart in the source
[24] = tested on: Human immunodeficiency virus 1; experiment: microbe, parasite or virus in culture; conditions: Human immunodeficiency virus 1, subtype D/A BF535.W6M.ENV.A1
[25] = tested on: Human immunodeficiency virus 1; experiment: microbe, parasite or virus in culture; conditions: Human immunodeficiency virus 1, subtype C Du 172, clone 17
[26] = tested on: Human immunodeficiency virus 1; experiment: microbe, parasite or virus in culture; conditions: Human immunodeficiency virus 1, subtype C ZM109F.PB4
[27] = tested on: Human immunodeficiency virus 1; experiment: microbe, parasite or virus in culture; conditions: Human immunodeficiency virus 1, subtype C CAP210.2.00.E8
[28] = tested on: Human immunodeficiency virus 1; experiment: microbe, parasite or virus in culture; conditions: Human immunodeficiency virus 1, subtype C 6055-2, clone 3
[29] = tested on: Human immunodeficiency virus 1; experiment: microbe, parasite or virus in culture; conditions: Human immunodeficiency virus 1, subtype C QB099.391 M.ENV.B1
[30] = tested on: Human immunodeficiency virus 1; experiment: microbe, parasite or virus in culture; conditions: Human immunodeficiency virus 1, subtype A/G CRF02_AG clone 263
[31] = tested on: Human immunodeficiency virus 1; experiment: microbe, parasite or virus in culture; conditions: Human immunodeficiency virus 1, subtype B p1058_11.B11.1550
[32] = tested on: Human immunodeficiency virus 1; experiment: microbe, parasite or virus in culture; conditions: Human immunodeficiency virus 1, subtype A/E CRF01_AE clone 269

Sequence of Voltage-gated inwardly rectifying potassium channel KCNH2 (Q12809 whole entry): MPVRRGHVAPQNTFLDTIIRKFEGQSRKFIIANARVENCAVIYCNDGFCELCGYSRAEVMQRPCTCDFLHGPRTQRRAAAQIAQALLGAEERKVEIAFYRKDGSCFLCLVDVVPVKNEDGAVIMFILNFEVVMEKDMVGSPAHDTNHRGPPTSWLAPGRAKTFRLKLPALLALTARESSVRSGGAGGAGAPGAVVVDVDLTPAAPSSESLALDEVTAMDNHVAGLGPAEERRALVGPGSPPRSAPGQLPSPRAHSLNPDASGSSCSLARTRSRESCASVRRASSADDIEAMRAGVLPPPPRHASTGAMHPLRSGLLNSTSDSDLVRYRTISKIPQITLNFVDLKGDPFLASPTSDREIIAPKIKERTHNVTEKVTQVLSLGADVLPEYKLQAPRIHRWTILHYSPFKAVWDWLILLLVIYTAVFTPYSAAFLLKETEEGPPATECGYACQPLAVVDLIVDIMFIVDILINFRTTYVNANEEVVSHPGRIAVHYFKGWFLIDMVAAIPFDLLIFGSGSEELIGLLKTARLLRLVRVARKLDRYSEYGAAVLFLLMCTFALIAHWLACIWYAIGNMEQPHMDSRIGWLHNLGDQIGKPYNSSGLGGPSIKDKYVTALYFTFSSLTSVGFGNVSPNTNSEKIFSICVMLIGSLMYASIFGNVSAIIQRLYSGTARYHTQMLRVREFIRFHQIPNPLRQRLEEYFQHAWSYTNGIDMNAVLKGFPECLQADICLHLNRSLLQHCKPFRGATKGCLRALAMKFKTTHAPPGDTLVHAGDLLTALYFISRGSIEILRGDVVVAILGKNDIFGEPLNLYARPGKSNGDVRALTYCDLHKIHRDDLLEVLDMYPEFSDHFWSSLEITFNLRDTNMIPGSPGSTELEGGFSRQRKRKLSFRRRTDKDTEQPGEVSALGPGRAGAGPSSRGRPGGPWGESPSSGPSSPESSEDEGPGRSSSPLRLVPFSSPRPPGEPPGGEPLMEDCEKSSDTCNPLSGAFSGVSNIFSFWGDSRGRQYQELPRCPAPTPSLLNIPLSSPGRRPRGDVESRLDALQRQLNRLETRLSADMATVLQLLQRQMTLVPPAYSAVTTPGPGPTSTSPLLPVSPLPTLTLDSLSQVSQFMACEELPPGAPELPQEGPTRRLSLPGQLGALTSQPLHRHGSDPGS
Sequence of Cytochrome P450 3A4 (P08684 whole entry): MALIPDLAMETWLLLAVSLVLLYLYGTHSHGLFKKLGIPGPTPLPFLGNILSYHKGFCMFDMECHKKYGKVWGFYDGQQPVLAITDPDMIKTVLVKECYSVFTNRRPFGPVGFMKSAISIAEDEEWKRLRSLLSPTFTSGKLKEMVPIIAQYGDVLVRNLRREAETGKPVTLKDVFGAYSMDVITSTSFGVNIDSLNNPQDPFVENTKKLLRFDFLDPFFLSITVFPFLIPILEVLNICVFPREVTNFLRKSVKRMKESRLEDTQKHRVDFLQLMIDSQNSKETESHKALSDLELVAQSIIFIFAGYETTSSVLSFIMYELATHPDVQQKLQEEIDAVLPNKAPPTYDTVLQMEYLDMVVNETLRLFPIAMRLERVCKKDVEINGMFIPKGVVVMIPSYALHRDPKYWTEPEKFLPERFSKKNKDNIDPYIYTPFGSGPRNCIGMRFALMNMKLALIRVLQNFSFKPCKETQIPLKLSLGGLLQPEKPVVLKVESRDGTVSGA
Sequence of Cytochrome P450 2D6 (P10635 whole entry): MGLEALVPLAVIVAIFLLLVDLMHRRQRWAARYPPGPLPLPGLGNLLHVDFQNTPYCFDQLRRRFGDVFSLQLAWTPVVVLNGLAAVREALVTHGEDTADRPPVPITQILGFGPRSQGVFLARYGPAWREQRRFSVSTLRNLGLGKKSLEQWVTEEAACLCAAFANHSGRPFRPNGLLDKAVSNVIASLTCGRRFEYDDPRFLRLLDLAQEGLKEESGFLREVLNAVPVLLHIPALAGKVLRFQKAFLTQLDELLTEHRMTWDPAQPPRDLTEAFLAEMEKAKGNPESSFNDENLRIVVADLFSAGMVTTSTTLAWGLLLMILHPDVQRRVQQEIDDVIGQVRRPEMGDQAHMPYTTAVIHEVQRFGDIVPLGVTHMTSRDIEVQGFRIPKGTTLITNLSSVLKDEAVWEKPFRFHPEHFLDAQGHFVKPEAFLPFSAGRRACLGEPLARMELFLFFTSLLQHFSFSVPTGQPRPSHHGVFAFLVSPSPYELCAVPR
Sequence of Cytochrome P450 2C19 (P33261 whole entry): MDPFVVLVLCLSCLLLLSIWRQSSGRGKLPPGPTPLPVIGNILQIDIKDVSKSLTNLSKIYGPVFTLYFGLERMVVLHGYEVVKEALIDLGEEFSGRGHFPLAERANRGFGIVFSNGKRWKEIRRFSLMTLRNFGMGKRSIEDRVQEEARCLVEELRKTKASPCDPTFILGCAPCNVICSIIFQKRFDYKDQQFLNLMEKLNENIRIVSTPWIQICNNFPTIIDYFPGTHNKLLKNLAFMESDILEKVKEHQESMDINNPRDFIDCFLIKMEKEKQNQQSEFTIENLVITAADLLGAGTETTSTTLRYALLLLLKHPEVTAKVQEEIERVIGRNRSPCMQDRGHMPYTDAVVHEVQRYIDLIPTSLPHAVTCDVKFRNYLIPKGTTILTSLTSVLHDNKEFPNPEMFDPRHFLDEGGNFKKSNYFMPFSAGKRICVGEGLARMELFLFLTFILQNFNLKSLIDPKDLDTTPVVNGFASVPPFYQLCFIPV
Sequence of Cytochrome P450 2C9 (P11712 whole entry): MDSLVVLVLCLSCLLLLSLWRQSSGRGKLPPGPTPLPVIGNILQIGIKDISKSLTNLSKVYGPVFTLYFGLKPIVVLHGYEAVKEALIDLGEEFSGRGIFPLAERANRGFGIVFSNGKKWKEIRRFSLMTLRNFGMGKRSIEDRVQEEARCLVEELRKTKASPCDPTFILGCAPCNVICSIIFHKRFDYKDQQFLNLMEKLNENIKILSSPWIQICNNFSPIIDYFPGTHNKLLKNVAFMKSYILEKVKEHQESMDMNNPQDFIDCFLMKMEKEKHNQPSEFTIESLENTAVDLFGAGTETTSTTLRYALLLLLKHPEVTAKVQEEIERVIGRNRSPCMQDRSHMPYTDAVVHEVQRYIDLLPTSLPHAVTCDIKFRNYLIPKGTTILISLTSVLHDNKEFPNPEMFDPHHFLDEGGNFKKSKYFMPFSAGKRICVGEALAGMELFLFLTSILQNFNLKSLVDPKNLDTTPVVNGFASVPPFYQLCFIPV

| Compound | IC50 [3] [µM] | IC50 [4] [µM] | solubility kinetic at 2 h [5] [µM] | Papp A→B at 10 µM [6] [nm/s] | Papp B→A at 10 µM [7] [nm/s] | remaining at […] [8] [%] | microsomal CLint [9] [µL/min/mg] | fraction unbound at 5 µM [10] | IC50 (Cytochrome P450 2C19) [µM] | IC50 (Cytochrome P450 3A4) [µM] | IC50 (Cytochrome P450 2D6) [µM] | IC50 (Cytochrome P450 2C9) [µM] | IC50 [11] [µM] | IC50 [12] [µM] | IC50 [13] [µM] | IC50 [14] [µM] | also measured |
| --- | --- | --- | --- | --- | --- | --- | --- | --- | --- | --- | --- | --- | --- | --- | --- | --- | --- |
| Cc1nc(C(NC(=O)c2ccc(-c3ccc(Cl)cc3)[nH]2)C2CCCCN2)sc1CO (centres undefined) | 6.1 | 47 | 65 (≈ 28.9 µg/mL) | 23.1 | 313 | 84 | < 10 | 0.114 | > 25 | > 25 | > 25 | > 25 | > 25 | 3.8 | 1.1 | 0.79 | CC50 at 72 h [1]: 23.6 µM; CC50 at 96 h [2]: 24.8 µM; IC50 [15]: 1.4 µM |
| Cc1ccc(-c2ccc(C(=O)NC(CN)c3ncc(CO)s3)[nH]2)cc1F (stereo in doubt) | 8.3 | 7.2 | > 100 | 25.6 | 195 | 101 | < 10 | 0.04 | > 25 | > 25 | > 25 | > 25 | 8.01 | 9.98 | 0.34 | 0.24 | CC50 (TZM): 38.8 µM; IC50 [16]: 0.76 µM; CC50 (MT2): 38 µM; IC50 [17]: 42.9 µM; IC50 [18]: 0.4 µM; IC50 [19]: 0.31 µM; IC50 [20]: 0.22 µM; IC50 [21]: 0.3 µM; IC50 [22]: 0.4 µM; IC50 [23]: 0.4 µM; IC50 [24]: 0.55 µM; IC50 [25]: 0.62 µM; IC50 [26]: 0.2 µM; IC50 [27]: 0.49 µM; IC50 [28]: 0.22 µM; IC50 [29]: 0.35 µM; IC50 [30]: 0.5 µM; IC50 [31]: 0.28 µM; IC50 [32]: 0.3 µM |
